Measurements of several laboratories.
Each line is one published result; the experiments were not run side by side.

CCCC[C@@H]1NC(=O)[C@H](Cc2ccc(O)cc2)NC(=O)[C@@H]2CCCN2C(=O)[C@H](CC(=O)O)NC(=O)[C@H](C)NC(=O)[C@H](Cc2ccccc2)NC(=O)[C@@H]2CSCCC(=O)N3CN(CN(C3)C(=O)CCSC[C@@H](C(=O)N[C@@H](CNC(=O)CCc3cn(CCOCCOCCOCCN(CCOCCOCCOCCC(=O)N[C@H]4CSCCC(=O)N5CN6CN(C5)C(=O)CCSC[C@H](NC(=O)[C@@H](CC(=O)O)NC(=O)[C@H](Cc5cccc7ccccc57)NC(=O)[C@@H]5CCCN5C4=O)C(=O)N[C@@H](CCSC)C(=O)N[C@@H](CCCCNC(=N)N)C(=O)N[C@@H](CC(=O)O)C(=O)N[C@@H](Cc4c[nH]c5ccccc45)C(=O)N[C@@H](CO)C(=O)N[C@@H]([C@@H](C)O)C(=O)N4CCC[C@H]4C(=O)N4C[C@H](O)C[C@H]4C(=O)N[C@@H](Cc4c[nH]c5ccccc45)C(=O)N[C@H](C(N)=O)CSCCC6=O)CCOCCOCCOCCn4cc(CCC(=O)NC[C@H](NC(=O)[C@@H]5CSCCC(=O)N6CN7CN(C6)C(=O)CCSC[C@H](NC(=O)[C@H](Cc6ccc(O)cc6)NC(=O)[C@@H]6CCCN6C(=O)[C@@H](C)NC(=O)[C@H](CCC(=O)O)NC(=O)[C@@H]6CCCN6C(=O)[C@H](CC(C)(C)C)NC(=O)[C@@H](NC(C)=O)CSCCC7=O)C(=O)N[C@@H](Cc6ccccc6)C(=O)N[C@@H](C)C(=O)N[C@@H](CC(=O)O)C(=O)N6CCC[C@H]6C(=O)N[C@@H](Cc6ccc(O)cc6)C(=O)N[C@@H](CCCC)C(=O)N5)C(N)=O)nn4)nn3)C(N)=O)NC1=O)C(=O)CCSC[C@H](NC(C)=O)C(=O)N[C@@H](CC(C)(C)C)C(=O)N1CCC[C@H]1C(=O)N[C@@H](CCC(=O)O)C(=O)N[C@H](C)C(=O)N1CCC[C@H]1C(=O)N[C@@H](Cc1ccc(O)cc1)C(=O)N2
half-life (rat, plasma; intravenous, 2 mg/kg): 216 min

Cl.Cl.O=C(CCN1CCCCC1)c1ccc(-c2ccc(C(=O)CCN3CCCCC3)cc2)cc1
half-life (Sprague-Dawley rat, plasma; intravenous, 5 mg/kg): 4.8 min

Cc1ncc(C)n2nc(/C=C/c3nc(N4CCCC4)cc(N4CCOCC4)n3)nc12
half-life (male Sprague-Dawley rat, plasma; intravenous, 0.1 mg/kg): 276 min

[2H]C([2H])([2H])n1cc2cc(Nc3nc(=O)n(Cc4ncn(C)n4)c(=O)n3Cc3cc(F)c(F)cc3F)c(Cl)cc2n1
half-life (male Sprague-Dawley rat, plasma; oral, 25 mg/kg): 203 min

COc1ccc2c3c1O[C@H]1C[C@@H](OC(=O)c4ccccc4)C=C[C@@]31CCN(C)C2
half-life (rat, brain; intravenous, 5 mg/kg): 117 min

O=C([O-])C(=O)[O-].[NH-][C@@H]1CCCC[C@H]1[NH-].[Pt+4] (relative stereo)
half-life (rat, plasma; oral, 10 mg/kg): 91.7 min

COC(=O)C(NC(=O)c1cn(CCCCCF)c2ccccc12)C(C)(C)C (stereo not drawn)
half-life (male Sprague-Dawley rat, plasma; subcutaneous, 100 µg/kg): 621 min

N=c1c2c(-c3ccccc3)c(-c3ccccc3)n(Cc3ccccc3)c2ncn1[C@H]1CC[C@H](O)CC1
half-life (male Sprague-Dawley rat, plasma; oral, 2 mg/kg, single dose): 534 min

CC(=O)N[C@@H](C)C(=O)N[C@H]1CSSC[C@@H](C(=O)O)NC(=O)[C@H](Cc2ccccc2)NC(=O)[C@@H]2CCCN2C(=O)[C@H](Cc2c[nH]c3ccccc23)NC(=O)[C@H](CC(C)C)NC(=O)[C@H](CC(C)C)NC(=O)[C@H](CC(=O)O)NC(=O)[C@H](Cc2ccccc2)NC(=O)[C@H](Cc2c[nH]cn2)NC(=O)[C@H]([C@@H](C)O)NC(=O)[C@H](Cc2ccccc2)NC1=O
half-life (male Sprague-Dawley rat, plasma; intravenous): 1.82 min

CCCCCn1nc(C(=O)Nc2cccc3ccccc23)c2ccccc21
half-life (male Long-Evans rat, plasma; intraperitoneal, 3 mg/kg): 324 min

O=C(Nc1cccnn1)N1CCN([C@@H]2CCOc3cc(C(F)(F)F)ccc32)CC1
half-life (male Sprague-Dawley rat, plasma; oral, 1 mg/kg): 330 min

Cn1cnc(Cn2c(=O)[nH]/c(=N\c3cc4cn(C)nc4cc3Cl)n(Cc3cc(F)c(F)cc3F)c2=O)n1
half-life (male Sprague-Dawley rat, plasma; oral, 25 mg/kg): 232 min

CCCC[C@@H]1NC(=O)[C@H](Cc2ccc(O)cc2)NC(=O)[C@@H]2CCCN2C(=O)[C@H](CC(=O)O)NC(=O)[C@H](C)NC(=O)[C@H](Cc2ccccc2)NC(=O)[C@@H]2CSCCC(=O)N3CN(CN(C3)C(=O)CCSC[C@H](NC(C)=O)C(=O)N[C@@H](CC(C)(C)C)C(=O)N3CCC[C@H]3C(=O)N[C@@H](CCC(=O)O)C(=O)N[C@H](CCCCNC(=O)CCc3cn(CCOCCOCCOCCN(CCOCCOCCOCCC(=O)N[C@H]4CSCCC(=O)N5CN6CN(C5)C(=O)CCSC[C@H](NC(=O)[C@@H](CC(=O)O)NC(=O)[C@H](Cc5cccc7ccccc57)NC(=O)[C@@H]5CCCN5C4=O)C(=O)N[C@@H](CCSC)C(=O)N[C@@H](CCCCNC(=N)N)C(=O)N[C@@H](CC(=O)O)C(=O)N[C@@H](Cc4c[nH]c5ccccc45)C(=O)N[C@@H](CO)C(=O)N[C@@H]([C@@H](C)O)C(=O)N4CCC[C@H]4C(=O)N4C[C@H](O)C[C@H]4C(=O)N[C@@H](Cc4c[nH]c5ccccc45)C(=O)N[C@H](C(N)=O)CSCCC6=O)CCOCCOCCOCCn4cc(CCC(=O)NCCCC[C@H]5NC(=O)[C@H](CCC(=O)O)NC(=O)[C@@H]6CCCN6C(=O)[C@H](CC(C)(C)C)NC(=O)[C@@H](NC(C)=O)CSCCC(=O)N6CN7CN(C6)C(=O)CCSC[C@H](NC(=O)[C@H](Cc6ccc(O)cc6)NC(=O)[C@@H]6CCCN6C5=O)C(=O)N[C@@H](Cc5ccccc5)C(=O)N[C@@H](C)C(=O)N[C@@H](CC(=O)O)C(=O)N5CCC[C@H]5C(=O)N[C@@H](Cc5ccc(O)cc5)C(=O)N[C@@H](CCCC)C(=O)N[C@H](C(N)=O)CSCCC7=O)nn4)nn3)C(=O)N3CCC[C@H]3C(=O)N[C@@H](Cc3ccc(O)cc3)C(=O)N2)C(=O)CCSC[C@@H](C(N)=O)NC1=O
half-life (rat, plasma; intravenous, 2 mg/kg): 186 min

CC(C)C[C@@H]1NC(=O)[C@H](CC(=O)O)NC(=O)[C@H](Cc2ccccc2)NC(=O)[C@H](Cc2c[nH]cn2)NC(=O)[C@H]([C@@H](C)O)NC(=O)[C@H](Cc2ccccc2)NC(=O)[C@@H](NC(=O)[C@H](C)NC(=O)COCCOCCNC(=O)COCCOCCNC(=O)CC[C@H](NC(=O)CCCCCCCCCCCCCCCCC(=O)O)C(=O)O)CSSC[C@@H](C(=O)O)NC(=O)[C@H](Cc2ccccc2)NC(=O)[C@@H]2CCCN2C(=O)[C@H](Cc2c[nH]c3ccccc23)NC(=O)[C@H](CC(C)C)NC1=O
half-life (male Sprague-Dawley rat, plasma; intravenous): 250 min

[2H]C([2H])(c1cc(F)c(F)cc1F)n1c(=O)n(Cc2ncn(C)n2)c(=O)[nH]/c1=N\c1cc2cn(C)nc2cc1Cl
half-life (male Sprague-Dawley rat, plasma; oral, 25 mg/kg): 250 min
